Experimental data published in ChEMBL document CHEMBL3259629, “Discovery and optimization of piperidyl-1,2,3-triazole ureas as potent, selective, and in vivo-active inhibitors of α/β-hydrolase domain containing 6 (ABHD6)” (J Med Chem, 2013).
The source made the active and inactive calls. The rule behind the calls is not given here.

Columns and labels:
[1] = molecular target: Acyl-protein thioesterase 2 (Mus musculus) (UniProt Q9WTL7); experiment: Inhibition of FP-rhodamine-labelled recombinant mouse LYPLA2 at 10 uM preincubated for 30 mins followed by FP-rhodamine labelling measured after 30 mins by gel-based competitive ABPP assay
[2] = molecular target: T1, Monoacylglycerol lipase ABHD6 (Mus musculus, UniProt Q8R2Y0); experiment: Inhibition of ABHD6 in FP-rhodamine-labelled mouse brain membrane preincubated for 30 mins followed by FP-rhodamine labelling measured after 30 mins by gel-based competitive ABPP assay
T1 sequence (Q8R2Y0 whole entry): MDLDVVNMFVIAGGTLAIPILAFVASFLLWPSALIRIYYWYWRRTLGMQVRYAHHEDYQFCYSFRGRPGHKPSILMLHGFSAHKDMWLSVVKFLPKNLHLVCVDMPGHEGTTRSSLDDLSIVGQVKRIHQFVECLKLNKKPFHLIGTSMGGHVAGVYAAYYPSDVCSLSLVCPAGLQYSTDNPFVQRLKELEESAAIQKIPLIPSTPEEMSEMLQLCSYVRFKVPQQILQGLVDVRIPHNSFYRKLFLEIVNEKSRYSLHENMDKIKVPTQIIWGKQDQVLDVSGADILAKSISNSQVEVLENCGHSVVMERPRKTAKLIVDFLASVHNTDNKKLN

[3] = molecular target: T1, Monoacylglycerol lipase ABHD6; experiment: Inhibition of recombinant mouse ABHD6 expressed in HEK293T using 2-arachidonoylglycerol preincubated for 30 mins followed by substrate addition measured after 30 mins by LC-MS analysis
[4] = system: Mus musculus; experiment: In vivo inhibition of ABHD6 in C57Bl/6 mouse liver at 5 to 10 mg/kg, ip after 4 hrs by FP-rhodamine/HT-10-labelled gel-based competitive assay; format: functional, organism-based
Summary of the method: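 C57Bl/6 mice dosed i.p. at 1–40 mg kg⁻¹ in 18:1:1 saline/ethanol/PEG40, 10 μL g⁻¹, for 4 hr, then killed. Brain and liver membrane proteomes labelled with FP-rhodamine or HT-01 (1 μM, 30 min, 37 °C) and resolved by SDS-PAGE with in-gel fluorescence scanning.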

[5] = system: Mus musculus; experiment: In vivo inhibition of ABHD6 in C57Bl/6 mouse liver at 10 to 40 mg/kg, po after 4 hrs by FP-rhodamine/HT-10-labelled gel-based competitive assay; format: functional, organism-based
[6] = system: Mus musculus; experiment: In vivo inhibition of carboxylesterase-1 in C57Bl/6 mouse liver at 40 mg/kg, po after 4 hrs by FP-rhodamine-labelled gel-based competitive ABPP assay; format: functional, organism-based; set-up: dose 40 mg/kg
[7] = system: Mus musculus; experiment: In vivo inhibition of ABHD6 in C57Bl/6 mouse brain at 20 mg/kg, ip after 4 hrs by FP-rhodamine/HT-10-labelled gel-based competitive assay; conditions: C57Bl/6, Brain
[8] = system: Mus musculus; experiment: In vivo inhibition of ABHD6 in C57Bl/6 mouse liver at 1 mg/kg, ip after 4 hrs by HT-10-labelled gel-based competitive ABPP assay; format: functional, organism-based; set-up: dose 1 mg/kg
Summary of the method: (§1)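 C57Bl/6 mice dosed i.p. at 0.1, 0.5 or 1 mg kg⁻¹ in 18:1:1 saline/ethanol/PEG40 (ethoxylated castor oil), 10 μL g⁻¹. Killed after 4 hr under isoflurane by cervical dislocation. Brain and liver membrane fractions (100,000 × g) labelled with FP-rhodamine or HT-01 (1 μM, 30 min, 37 °C), then SDS-PAGE and in-gel fluorescence scanning. Liver ABHD6 read from HT-01 gels.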

[9] = system: Mus musculus; experiment: In vivo inhibition of ABHD6 in C57Bl/6 mouse brain at 1 mg/kg, ip after 4 hrs by HT-10-labelled gel-based competitive ABPP assay; format: functional, organism-based; set-up: dose 1 mg/kg; summary of the method: as §1
[10] = system: Mus musculus; experiment: In vivo inhibition of carboxylesterase-1 in C57Bl/6 mouse liver at 0.1 to 1 mg/kg, ip after 4 hrs by FP-rhodamine-labelled gel-based competitive ABPP assay; format: functional, organism-based; summary of the method: as §1
[11] = molecular target: T1, Monoacylglycerol lipase ABHD6
[12] = molecular target: T2, Fatty-acid amide hydrolase 1 (Mus musculus) (UniProt O08914); experiment: Inhibition of mouse brain FAAH at 10 uM after 30 mins by FP-rhodamine ABPP-based SDS-PAGE analysis relative to control
T2 sequence (whole entry): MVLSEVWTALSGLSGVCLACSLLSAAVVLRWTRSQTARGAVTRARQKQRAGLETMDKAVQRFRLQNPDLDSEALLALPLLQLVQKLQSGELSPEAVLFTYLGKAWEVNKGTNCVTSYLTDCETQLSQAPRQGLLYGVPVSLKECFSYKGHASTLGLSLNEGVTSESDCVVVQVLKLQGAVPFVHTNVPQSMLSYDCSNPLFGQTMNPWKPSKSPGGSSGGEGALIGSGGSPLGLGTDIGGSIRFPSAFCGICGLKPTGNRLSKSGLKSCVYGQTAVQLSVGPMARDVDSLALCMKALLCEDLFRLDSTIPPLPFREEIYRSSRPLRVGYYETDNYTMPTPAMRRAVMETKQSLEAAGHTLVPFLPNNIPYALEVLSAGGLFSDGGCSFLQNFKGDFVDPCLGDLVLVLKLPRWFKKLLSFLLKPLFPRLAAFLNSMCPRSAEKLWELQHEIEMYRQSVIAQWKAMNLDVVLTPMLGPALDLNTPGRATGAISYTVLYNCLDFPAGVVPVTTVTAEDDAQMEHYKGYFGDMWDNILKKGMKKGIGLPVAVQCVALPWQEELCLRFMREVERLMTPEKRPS

[13] = system: Mus musculus; experiment: In vivo inhibition of FAAH in C57Bl/6 mouse brain at =>10 mg/kg, po after 4 hrs by FP-rhodamine/HT-10-labelled gel-based competitive assay
[14] = system: Mus musculus; experiment: In vivo inhibition of ABHD6 in C57Bl/6 mouse brain at 0.1 to 1 mg/kg, ip after 4 hrs by HT-10-labelled gel-based competitive ABPP assay; format: functional, organism-based; summary of the method: as §1
[15] = system: Mus musculus; experiment: In vivo inhibition of DDH2 in C57Bl/6 mouse liver and bain at 0.1 to 1 mg/kg, ip after 4 hrs by FP-rhodamine-labelled gel-based competitive ABPP assay; format: functional, organism-based; summary of the method: as §1
[16] = system: Mus musculus; experiment: In vivo inhibition of DAGLbeta in C57Bl/6 mouse liver and bain at 0.1 to 1 mg/kg, ip after 4 hrs by FP-rhodamine-labelled gel-based competitive ABPP assay; format: functional, organism-based; summary of the method: as §1
[17] = system: Mus musculus; experiment: In vivo inhibition of PLA2G7 in C57Bl/6 mouse liver and bain at 0.1 to 1 mg/kg, ip after 4 hrs by FP-rhodamine-labelled gel-based competitive ABPP assay; format: functional, organism-based; summary of the method: as §1
[18] = system: Mus musculus; experiment: In vivo inhibition of FAAH in C57Bl/6 mouse liver and bain at 0.1 to 1 mg/kg, ip after 4 hrs by FP-rhodamine-labelled gel-based competitive ABPP assay; format: functional, organism-based; summary of the method: as §1
[19] = system: Mus musculus; experiment: In vivo inhibition of MGLL in C57Bl/6 mouse liver and bain at 0.1 to 1 mg/kg, ip after 4 hrs by FP-rhodamine-labelled gel-based competitive ABPP assay; format: functional, organism-based; summary of the method: as §1

Chain of Acyl-protein thioesterase 2 (Mus musculus) (Q9WTL7 whole entry): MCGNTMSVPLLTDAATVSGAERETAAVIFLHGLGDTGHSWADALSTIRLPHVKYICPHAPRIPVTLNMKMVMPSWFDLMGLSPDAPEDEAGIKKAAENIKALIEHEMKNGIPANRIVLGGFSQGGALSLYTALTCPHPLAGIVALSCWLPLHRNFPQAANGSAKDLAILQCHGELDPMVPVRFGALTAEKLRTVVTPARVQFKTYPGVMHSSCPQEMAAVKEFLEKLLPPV

| Structure (SMILES) | inhibition [1] | IC50 [2] [nM] | IC50 [3] [nM] | inhibition [4] | inhibition [5] | inhibition [6] | inhibition in vivo at 20 mg/kg [7] [%] | IC50 ([3]; hek-293t) [nM] | inhibition [8] | inhibition [9] | inhibition [10] | IC50 [11] [nM] | inhibition [12] | inhibition [13] | inhibition [14] | inhibition [15] | inhibition [16] | inhibition [17] | inhibition [18] | inhibition [19] |
| --- | --- | --- | --- | --- | --- | --- | --- | --- | --- | --- | --- | --- | --- | --- | --- | --- | --- | --- | --- | --- |
| O=C(c1cccc(-c2ccc(-c3cn(C(=O)N4CCCCC4c4ccccc4)nn3)cc2)c1)N1CCCCC1 (racemic) | Active | 1.3 | 13.6 | Active | Active | Active | > 70 | – | – | – | – | – | – | – | – | – | – | – | – | – |
| O=C(N1CCCCC1c1ccccc1)n1cc(-c2ccc(-c3cccc(CO)c3)cc2)nn1 (racemic) | Active | – | – | – | – | – | – | 15.1 | Active | Active | Active | 0.24 | Active | Active | – | – | – | – | – | – |
| O=C(O)c1cccc(-c2ccc(-c3cn(C(=O)N4CCCCC4Cc4ccccc4)nn3)cc2)c1 (racemic) | – | – | – | – | – | – | – | – | Active | – | inactive | – | Active | Active | inactive | inactive | inactive | inactive | inactive | inactive |
